The record followed here is ChEMBL document CHEMBL1129752, “Novel 3-Pyridyl ethers with subnanomolar affinity for central neuronal nicotinic acetylcholine receptors” (J Med Chem, 1996).

Assay [1] deals with IMR-32. In words: Maximum efficacy relative to 100(uM) (S)-nicotine for cell preparations containing alpha3-betaX IMR32 cells. In kind it is functional, Homo sapiens.
Assay [2] deals with K177 cell line. In words: Ability to stimulate Rb+ efflux from human K177 cell preparations containing human alpha4-beta2 receptors. In kind it is functional, cell-based.
The test system of another assay is IMR-32 (Homo sapiens). In words: Ability to stimulate Rb+ efflux from human IMR-32 cell preparations containing human alpha3-betaX receptors.
Assay [3] has as its system IMR-32. In words: Ability to stimulate Rb+ efflux from human IMR-32 cell preparations containing human alpha3-betaX receptors. In kind it is functional, cell-based.
For assay [4], the system named is K177 cell line. In words: Maximum efficacy relative to 100(uM) (S)-nicotine for cell preparations containing alpha4-beta2 K177 cells. In kind it is functional, Homo sapiens.
The target in assay [5] is Neuronal acetylcholine receptor. In words: Binding affinity against Nicotinic Acetylcholine Receptor was determined by measuring the displacement of [3H]cytisine from a preparation of whole rat brain. An outline of the steps: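 Displacement of the radioligand [3H]-(-)-cytisine from a whole rat brain preparation, which mainly labels the α4β2 receptor subtype. The procedure follows a previously published method.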

`CN1CCC[C@H]1c1cccnc1` [NICOTINE]: the Max in the assay on IMR-32 [1] and in the assay with IMR-32 (Homo sapiens) was 100% throughout. Besides, a half-maximal effect in the assay with K177 cell line [2] (Homo sapiens, K177) (EC50) was put at 5000 nM.
Regarding `CN1CCC[C@@H]1COc1cccnc1`, the figures for the IC50 with IMR-32 [3] and in the assay on K177 cell line [2] were 54000 nM and 110000 nM, respectively. The Max is listed as less than 20% in the assay on IMR-32 [1] and less than 10% with K177 cell line [4]. This compound also showed a Ki in assay [5] of 19.7 nM.
`CN1CCC[C@H]1COc1cccnc1` (stereo in doubt; 2a) registered a Max with IMR-32 [1] of 100%. The compound further had an EC50 with K177 cell line [2] (k177) of 750 nM. The same compound showed a Ki in assay [5] of 0.15 nM.
`c1cncc(OC[C@@H]2CCN2)c1`: the concentration giving a half-maximal response (EC50) was found to be 700 nM in the assay with IMR-32 [3] and 680 nM in the assay with K177 cell line [2] (Homo sapiens, K177). For the same compound, the results for the Max in the assay with IMR-32 [1] and with K177 cell line [4] were 113% and 163%, respectively.
As to `CN1CC[C@H]1COc1cccnc1`, the half-maximal effective concentration (EC50) came out at 30000 nM in the assay on IMR-32 [3] and 3700 nM in the assay with K177 cell line [2] (Homo sapiens, K177). Further, the Max in the assay on IMR-32 [1] is reported as 74%; with K177 cell line [4], 116%. For the same compound, the Ki in assay [5] came out at 0.45 nM.
Regarding `c1cncc(OC[C@H]2CCN2)c1`, the EC50 was determined as 1100 nM with IMR-32 [3] and 400 nM in the assay with K177 cell line [2] (Homo sapiens, K177). For the same compound, the Max in the assay with IMR-32 [1] turned out to be 116%; in the assay on K177 cell line [4], 159%.
Take `c1cncc(OC[C@H]2CCCN2)c1`: the EC50 was 5800 nM in the assay on IMR-32 [3] and 4300 nM in the assay with K177 cell line [2] (Homo sapiens, K177). In addition, the values for the Max with IMR-32 [1] and with K177 cell line [4] were 100% and 120%, respectively. The compound further gave a Ki in assay [5] of 0.14 nM.
Turning to `Clc1ccc(C2CC3CCC2N3)cn1` (stereo not drawn) [EPIBATIDINE], the EC50 is 7 nM in the assay with IMR-32 [3] and 17 nM in the assay on K177 cell line [2] (Homo sapiens, K177). For the same compound, the Max with IMR-32 [1] and in the assay on IMR-32 (Homo sapiens) was 156% each time.
In the case of `CN1CC[C@@H]1COc1cccnc1`, the 50% effective concentration (EC50) is 38000 nM with IMR-32 [3] and 35000 nM in the assay on K177 cell line [2] (Homo sapiens, K177). Moreover, the Max amounted to 39% in the assay on IMR-32 [1] and 103% in the assay with K177 cell line [4]. Also, the affinity in assay [5], expressed as Ki, was 3.5 nM.
